PAFAH1B2 inh: PAFAH1B2 (human) inhibition | P68402 | recombinant PAFAH1B2, FP-rhodamine activity probe, fluorescence polarization | inhibition, % at 3.39 µM | hit rate 1.2% among 340,000 | AID 492953;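 active = inhibition above the mean of all tested compounds plus 3 SD, cut at about 24% in these data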
pPAFAH inh: pPAFAH (human) enzyme inhibition; inhibition, % at 3.39 µM; hit rate 1.5% among 330,000; recombinant pPAFAH, FP-rhodamine probe fluorescence polarization; AID 463082;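 active = inhibition above the mean inhibition across the screen plus 3 SD, cut at about 25% in these data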;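 also: inhibitors block binding of the rhodamine activity-based probe so polarization drops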
PAFAH2 inh: inhibitors of human PAFAH2 | recombinant PAFAH2, FP-rhodamine activity probe, fluorescence polarization | inhibition, % at 3.39 µM | hit rate 0.99% among 340,000 | AID 492956;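 active = inhibition above the mean over all tested compounds plus 3 SD, cut at about 30% in these data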;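 also: inhibitors block probe labeling of enzyme so polarization drops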
PAFAH1B3 inh: inhibitors of human PAFAH1B3 | Q15102 | recombinant PAFAH1B3, FP-rhodamine probe, fluorescence polarization | inhibition, % at 3.39 µM | hit rate 0.28% among 340,000;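 active = inhibition above the screen-wide average of all tested compounds plus 3 SD, cut at about 25% in these data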
Apaf-1 inh: inhibitors of human Apaf-1 apoptosome. hit rate 0.71% among 330,000. AID 489030. O14727. inhibition, % at 20 µM. reconstituted apoptosome caspase-3 activity, DEVD-Rh110 fluorescence; active = inhibition of at least 40% at 20 µM
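System: Apoptosome proteins | Medium: Hepes pH 7.5 with detergent and BSA | Also added: Cytochrome c trigger plus (Z-DEVD)2-Rh110 caspase-3 substrate | Incubation: 30 min compound preincubation, 50 min activation, room temperature | Detection: Rhodamine 110 fluorescence at Ex 480/Em 540 nm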
PAFAH2 confirm: confirmation of human PAFAH2 inhibitors; shares compounds with PAFAH2 inh; inhibition, % at 3.39 µM; hit rate 65% among 2,300; recombinant PAFAH2, FP-rhodamine activity probe, fluorescence polarization;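 active = mean inhibition over three repeats above a set limit taken from the earlier primary screen, cut at about 30% in these data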;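 also: inhibitor blocks binding of rhodamine activity probe so polarization falls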
Each line names hits and unclear results; the compound was inactive in the other large screens (follow-up assays come after a bar, where shown). In the library only some 3.1% were active in any assay of this set; here they are far more common.

O=c1oc(/C=C/c2ccco2)nc2sc3c(c12)CCC3	PAFAH2 inh 55 | PAFAH2 confirm inactive
O=C(COC(=O)C1CC2C=CC1C2)Nc1ccccc1[N+](=O)[O-] (stereo not drawn)	PAFAH2 inh 76.8 | PAFAH2 confirm 57.7
O=C(COC(=O)c1ccc(Cl)s1)c1cc2ccccc2o1	PAFAH2 inh 38.3 | PAFAH2 confirm inactive
CC(CCc1ccccc1)NC(=O)COC(=O)c1ccc(NC(=O)CC#N)cc1 (stereo not drawn)	PAFAH2 inh 53.8 | PAFAH2 confirm 51.4
COc1ccc(CNC(=O)COC(=O)c2cc(S(=O)(=O)N3CCOCC3)ccc2O)cc1OC	none
Cc1cccc(C(=O)OCC(=O)NC(C)CCc2ccccc2)c1 (stereo not drawn)	PAFAH2 inh 45.7 | PAFAH2 confirm 30.9
COc1ccc2ccccc2c1/C=N/NC(=O)c1cccc(Br)c1	none
CC(=O)Nc1ccc(C(=O)OCC(=O)NC(=O)NC2CCCCC2)cc1	PAFAH2 inh 53.0 | PAFAH2 confirm 38.6
CN(Cc1nc2ccccc2c(=O)[nH]1)C(=O)c1cc(-c2ccc(Br)cc2)nc2ccccc12	none (no result: pPAFAH inh, Apaf-1 inh)
Cc1ccc(NC(=O)C2CCN(S(=O)(=O)c3cccnc3)CC2)cc1C	none
O=C(Cc1cccc2ccccc12)Nc1ccc(Br)cc1C(=O)O	PAFAH2 inh 36 | PAFAH2 confirm inactive
CC(CCc1ccccc1)NC(=O)COC(=O)c1cccc(N(C)C)c1 (stereo not drawn)	PAFAH2 inh 58.2 | PAFAH2 confirm 35.5
C/C=C/C(=O)OCC(=O)Nc1cccc(F)c1	PAFAH2 inh 78 | PAFAH2 confirm 65
O=C(CCc1ccccc1)Nc1ccccc1C(=O)NCc1ccco1	PAFAH2 inh 29.7 | PAFAH2 confirm 29.9
Cc1cc(C)c(-c2cc(NC(=O)COC(=O)c3ccc(CO)cc3)n(-c3ccccc3)n2)cc1C	PAFAH2 inh 31.7 | PAFAH2 confirm inactive
C/C=C/C(=O)OCC(=O)Nc1ccc(OC)c(Cl)c1	PAFAH2 inh 39 | PAFAH2 confirm inactive
Cc1cc(NC(=O)CSCC(=O)Nc2ccc(Cl)c(C(F)(F)F)c2)no1	none
COc1ccccc1NS(=O)(=O)c1cccc(NS(=O)(=O)c2ccc(Cl)c(C(=O)O)c2)c1	none
COc1cc(OC)cc(-c2c(-c3cccs3)c3cc(-c4ccc(SC)cc4)ccc3n2C)c1	none
O=C(COC(=O)/C=C/c1ccc(F)cc1)NCC1CCCO1 (stereo not drawn)	PAFAH2 inh 37.8 | PAFAH2 confirm inactive
CC(C)CCC(CCNCc1ccccn1)c1ccc2c(c1)OCO2 (stereo not drawn)	none
Cc1cccc(OCC(=O)N(Cc2ccccc2)c2c(N)n(Cc3ccccc3)c(=O)[nH]c2=O)c1	none
O=C(COC(=O)/C=C/c1cccs1)NC1CC1	PAFAH2 inh 41 | PAFAH2 confirm 39
Cc1ccc(S(=O)(=O)N(C)CC(=O)O/N=C(\N)c2cccc([N+](=O)[O-])c2)cc1	none
O=C(COC(=O)c1cccnc1Cl)NCC1CCCO1 (stereo not drawn)	none
CN(Cc1ccccc1)S(=O)(=O)c1ccc(S(=O)(=O)N(Cc2ccc(F)cc2)C2CCCC2)cc1	none
COC(=O)N/N=C/c1cc(OC)c(O)c([N+](=O)[O-])c1	none
COc1ccccc1CNC(=O)COC(=O)Cn1cnc2ccccc21	none
CC(C)COc1cccc(C(=O)N(C)CC(=O)Nc2cccc3ccccc23)c1	none
O=C(COC(=O)c1ccccn1)Nc1ncc(C(F)(F)F)cc1Cl	none
Cc1cc(OCCN2CCOCC2)ccc1Cl	none
COc1cc(/C=C/C(=O)OCC(=O)NCC2CCCO2)ccc1OCC#N (stereo not drawn)	PAFAH2 inh 43.4 | PAFAH2 confirm 29.9
Cc1cc(C(=O)OCC(=O)Nc2ccccc2)c(C)o1	PAFAH2 inh 78 | PAFAH2 confirm 74
O=C(CSc1nnc(NC(=O)C2CC2)s1)Nc1ccccc1Cl	none
CN(C)c1ccc(C(=O)OCC(=O)NCC2CCCO2)cc1 (stereo not drawn)	PAFAH2 inh 62 | PAFAH2 confirm 56
CC(NC(=O)c1c(F)cccc1Cl)c1ccc(-n2ccnc2)cc1 (stereo not drawn)	none
CSc1ccc(CN(C)C(=O)c2cc(S(=O)(=O)NCc3ccccc3)ccc2C)cc1	none
CCc1cccc(NC(=O)COC(=O)/C=C/c2cccs2)c1	PAFAH2 inh 72.7 | PAFAH2 confirm 78.1
CCOc1ccc(C(=O)OCC(=O)NCCCc2ccccc2)cc1	PAFAH2 inh 55 | PAFAH2 confirm 35
Cc1ccc(C(C)C)c2c1C(c1ccc3c(c1)OCO3)CC(=O)O2 (stereo not drawn)	none
